Assay outcomes from PubChem BioAssay.
This excerpt belongs to a sample that is enriched for hits.
AP complement: orthogonal test for alternative complement pathway inhibitors. Human serum alternative complement pathway, LPS-coated ELISA, C3 deposition; tested in compound mixtures. AID 1235. actives 0.08% (n = 62,000). inhibition, % at 5 µM;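 active means inhibition above 30% in each of the two pooled mixtures holding the compound, so the lower value exceeds 30%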;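 further: 0% = serum in Mg-EGTA without compound and 100% = EDTA serum blank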
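Medium: diluted human serum in Mg2+-EGTA GVB++. Assay system: human serum complement alternative pathway, C3 deposition onto LPS. Also added: Plate-bound LPS. Technique: Anti-C3 ELISA, OD 450 nm. Measure: percent inhibition. Incubation: 1 h at 37 °C. Dosing: 5 µM each compound, pools of ten, 50 µM per pool.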
hDAT+cocaine: modulates human dopamine transporter uptake under cocaine. actives 1.3% (n = 110,000). LLC-PK1 hDAT cells, [14C]-dopamine uptake with cocaine IC80; actives deviate in either direction. B-score at 10 µM;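 active means Z score or B-score, a plate-position-corrected score, falls beyond the plate's 99.7% confidence bounds, in either direction; inactive means both scores lie inside the 99.7% bounds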;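 further: scored against the spread of the other compound wells on the same plate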
Target sequence (Q01959 whole entry, looked up): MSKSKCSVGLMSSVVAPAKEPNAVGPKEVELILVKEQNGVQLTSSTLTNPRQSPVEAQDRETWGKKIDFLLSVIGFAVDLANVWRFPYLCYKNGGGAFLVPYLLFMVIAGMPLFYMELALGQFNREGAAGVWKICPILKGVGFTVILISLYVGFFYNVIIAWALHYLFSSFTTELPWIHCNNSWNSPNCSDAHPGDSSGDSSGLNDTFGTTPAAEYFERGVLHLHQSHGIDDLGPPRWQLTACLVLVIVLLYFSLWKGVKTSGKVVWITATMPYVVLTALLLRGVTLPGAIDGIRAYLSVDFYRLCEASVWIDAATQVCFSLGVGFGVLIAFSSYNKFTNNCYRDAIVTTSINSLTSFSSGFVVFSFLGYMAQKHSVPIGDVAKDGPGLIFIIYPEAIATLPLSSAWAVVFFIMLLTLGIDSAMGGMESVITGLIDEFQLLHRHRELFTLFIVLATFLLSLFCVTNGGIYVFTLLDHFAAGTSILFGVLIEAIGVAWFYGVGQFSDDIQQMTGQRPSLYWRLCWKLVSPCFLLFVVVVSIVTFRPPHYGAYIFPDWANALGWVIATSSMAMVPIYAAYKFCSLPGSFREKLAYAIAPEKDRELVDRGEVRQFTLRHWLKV
D1 mod: allosteric modulators of human D1 dopamine receptor; P21728; HEK293 D1, CRE-luciferase, dopamine EC30 potentiation; actives deviate in either direction; B-score at 10 µM; actives 5.9% (n = 58,000); AID 641;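 active means luminescence count or its row- and column-corrected plate score outside the 99.7% band of the plate's sample wells, on either side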
E coli RNAP: blocks E. coli RNA polymerase transcription; fluorescence transcription assay; P0A8V2; AID 559; inhibition, %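 (tested at 10 µM)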; actives 0.2% (n = 62,000); in the data active means inhibition above about 20%;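 further: 0% = enzyme without compound and 100% = no enzyme blank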
HEK293 NFkB inh: inhibitors of the PMA/ionomycin-induced NF-kB reporter in HEK293 cells; HEK-293 NF-kB luciferase reporter, luminescence; inhibition, % at 3 µM; actives 0.21% (n = 62,000);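 active means inhibition above the mean of all tested compounds plus 3 SD, cut at about 40% in these data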;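 further: 0% = stimulated DMSO wells and 100% = 10 µM reference inhibitor 5653914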
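System – HEK-293 cells with stable firefly luciferase reporter driven by four HIV NF-kB elements · Doses – one dose, 3 µM · Schedule – 1 h compound pre-incubation, 16 h PMA/ionomycin at 37 °C · Technique – luminescence from luciferase substrate reagent · Measure – percent inhibition normalized per plate to DMSO and reference-inhibitor controls · Replicates – tested once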
D1 mod confirm: D1 receptor (human) allosteric modulation, confirmed. shares compounds with D1 mod. HEK293 D1 CRE-luciferase, dopamine EC30 potentiation; active compounds read high. luminescence at 10 µM. actives 88% (n = 2,200);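 active means luminescence in either of two replicates above the same-plate mean plus 3 SD of the low-dose dopamine control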
D1 ag no DA: D1 (human) signaling in absence of dopamine. shares compounds with D1 mod. HEK293 D1 CRE-luciferase, luminescence, no dopamine; active compounds read high. luminescence at 10 µM. actives 0.8% (n = 1,900). AID 646; in the data active means luminescence above about 3900
Isoprot counter: isoproterenol response counter-screen activity for D1 modulators; AID 647; shares compounds with D1 mod; HEK293 D1 CRE-luciferase, isoproterenol EC30 counter-screen; actives 63% (n = 2,200); calls only at 10 µM;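 active means luminescence in either replicate above plate mean of wells with a partly effective reference agonist dose plus 3 SD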;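 further: isoproterenol raises cAMP through native beta-adrenoceptor Gs so signal bypasses D1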
An asterisk follows results filed as active; i = inactive; nt = not tested or not shown; + = active, no number.

SMILES	AP complement	hDAT+cocaine	D1 mod	E coli RNAP	HEK293 NFkB inh	others
CCn1nc(-c2cccs2)nc2c(=O)n(C)c(=O)nc1-2	-5.2	nt	nt	8.8	96.6*
NCCc1c[nH]c2ccccc12	nt	0.0368	nt	nt	nt
COc1cc(N)c(Cl)cc1C(=O)NC1CN2CCC1CC2 (centres undefined)	nt	0.00799	nt	nt	nt
COC1CC(OC2CCC3(C)C(CCC4C3CCC3(C)C(C5=CC(=O)OC5)C(OC(C)=O)CC43O)C2)OC(C)C1OC1OC(COC2OC(CO)C(O)C(O)C2O)C(O)C(O)C1O (centres undefined)	nt	-8.92*	nt	nt	nt
OC(c1ccccc1)(c1ccccc1)C1CCNCC1	nt	-6.14*	nt	nt	nt
COc1cccc(CN2CCN(C(=O)COc3ccc4ccccc4c3)CC2)c1	nt	2.39*	nt	8.4	nt
CCOC(=O)c1c(C)n(Cc2ccccc2)c2ccc(OCC(O)Cn3nc(C)cc3C)cc12 (centres undefined)	nt	0.645	nt	nt	nt
COCC(C)OC(=O)c1c(N)n(Cc2ccco2)c2nc3ccccc3nc12 (centres undefined)	nt	1.5	12.2*	-37.8	nt
O=C(COc1ccc(Cl)cc1)N1CCN(Cc2ccccc2)CC1	23.7	-0.165	0.0666	1.3	7.4
Cc1nc2cc(C(F)(F)F)ccc2n1C1CCN(Cc2nnnn2CCc2ccccc2)CC1	nt	3.51*	nt	nt	nt
C[C@@H]1O[C@@H](O[C@H]2C[C@@H](O)[C@]3(CO)[C@H]4[C@H](O)C[C@]5(C)[C@@H](C6COC(=O)C6)CC[C@]5(O)[C@@H]4CC[C@]3(O)C2)[C@H](O)[C@H](O)[C@H]1O (some centres undefined)	nt	-6.38*	nt	nt	nt
Cc1ccc2c(c1)C1CN(C)CCC1N2C(=O)c1ccco1 (centres undefined)	-1.1	0.293	-0.00486	10.0	12.3
COC(=O)C1=C(c2ccccc2)C[C@@H]2CC[C@H]1N2C(=O)N1CCCC1	nt	-0.0405	nt	nt	nt
N[C@@H](Cc1c[nH]c2ccccc12)c1nnc(SCc2ccc(Cl)cc2)o1	18.3	-8.48*	-1.04	-3.5	8.2
COC(=O)C1=C(c2ccc(S(C)(=O)=O)cc2)C[C@@H]2CC[C@H]1N2C(=O)NCC1CC1	nt	-0.0907	nt	nt	nt
OC(Cn1c2ccccc2c2ccccc21)C[n+]1cccc2ccccc21 (centres undefined)	nt	-0.203	nt	nt	nt
CCCCOCCCn1c(N)c(C(=O)OCCOC)c2nc3ccccc3nc21	nt	1.18*	-1.03	-49.4	nt
O=C(Cn1ncc2c3ccccc3n(Cc3cccc(Cl)c3)c2c1=O)N1CCC2(CC1)OCCO2	1.6	5.98*	1.39	-2.9	8.0
O=C(CCCN1CCC2(CC1)C(=O)NCN2c1ccccc1)c1ccc(F)cc1	10.0	0.548	-6.51*	4.7	nt
CCCC1(CCC)C(=O)NC(=NCc2ccccc2)NC1=O	19.2	-7.43*	-0.316	8.9	19.7
COc1ccccc1N1CCN(Cc2cccc(OC)c2O)CC1	-8.1	-0.0959	-4.24*	7.0	2.4
COP(=O)(OC)C1(Nc2ccc(C)cc2)CCCCC1	nt	0.411	nt	nt	nt
CN1CC=C(c2c[nH]c3ccccc23)CC1	1.9	-1.29	-3.68*	0.7	16.3
O=c1c2ccccc2nc(-c2cccs2)n1-c1ccccc1	nt	-0.0497	nt	nt	nt
CCCC[N+]1(C)[C@@H]2CC(OC(=O)[C@H](CO)c3ccccc3)C[C@H]1[C@@H]1O[C@@H]12 (some centres undefined)	nt	-0.433	nt	nt	nt
SMILES	AP complement	hDAT+cocaine	D1 mod	E coli RNAP	HEK293 NFkB inh	others
O=C(CN1CCN(Cc2cccc(Cl)c2)C1=O)N1CCC2(CC1)OCCO2	8.4	-0.712	0.191	2.7	17.5
CCOc1cccc(OCC)c2c(C)[n+](CC3CCCO3)c(C)c1-2 (centres undefined)	nt	0.577	nt	nt	nt
CCCNC(=O)c1c(N)n(CC2CCCO2)c2nc3ccccc3nc12 (centres undefined)	10.6	-8.94*	-0.193	-5.0	8.3
CCC1(CC)C(=O)NC(=NCCc2c[nH]c3ccccc23)NC1=O	15.0	-2.16	4.8*	5.4	7.1	D1 mod confirm=6976*;D1 ag no DA=1520;Isoprot counter=i
Cc1nc2cc(F)ccc2n1C1CCN(Cc2nnnn2CCc2ccccc2)CC1	-11.2	1.05	1.16	8.6	8.3
CC(C)OC(=O)c1c(N)n(CC2CCCO2)c2nc3ccccc3nc12 (centres undefined)	18.6	1.3	1.54	-39.2	-4.1
Cc1c(C(=O)c2cccc3ccccc23)c2cccc3c2n1[C@H](CN1CCOCC1)CO3	nt	0.75	nt	nt	nt
OC(c1ccc(F)cc1)(c1ccc(F)cc1)[C@@H]1CCCN1	nt	-3.23	nt	nt	nt
O=C(N[C@H]1CP(=O)(Oc2ccccc2)O[C@H](COCc2ccccc2)[C@H]1O)C(Cl)(Cl)Cl (some centres undefined)	nt	0.64	nt	nt	nt
Cc1cc(N2C(=O)C3CCCN3C2c2sccc2C)no1 (centres undefined)	-1.5	-0.162	-0.289	11.5	3.7
COc1ccc(C(=O)N2CCCC2=O)cc1	14.3	-0.0742	0.625	11.9	-2.5
COCCCn1c(N)c(C(=O)NCCC(C)C)c2nc3ccccc3nc21	15.4	2.99*	0.966	nt	-2.5
O=C1NC(=O)C2(Cc3c(nc4ccccn4c3=O)N3CCCCCC32)C(=O)N1Cc1ccccc1 (centres undefined)	13.8	2.47*	-0.311	3.3	12.3
CCOC(=O)c1c(C)n(Cc2ccccc2)c2ccc(OCC(O)Cn3nc(C)nc3C)cc12 (centres undefined)	12.4	nt	4.51*	3.8	4.0	D1 mod confirm=17284*;D1 ag no DA=1904;Isoprot counter=+
Cc1cccnc1NC1=NCC(C)S1 (centres undefined)	11.1	-0.223	-1.08	7.7	9.4
Nc1c(C(=O)OC2CCCCC2)c2nc3ccccc3nc2n1CC1CCCO1 (centres undefined)	8.2	3.39*	-1.52	-12.9	8.6
COC(=O)C(O)(c1ccc(N(C)C(=O)OC(C)C)cc1)C(F)(F)F (centres undefined)	nt	-0.361	nt	nt	nt
C=C1[C@H]2C[C@H]3[C@H]4N5C[C@]6(C)CCC[C@]47[C@H]([C@H]2O)[C@]3(C[C@]5(O)[C@H]67)[C@@H]1O	nt	1.08	nt	nt	nt
CCN(CC)Cc1c[nH]c2ccccc12	-0.2	-0.175	-8.36*	5.1	11.0
Cc1ccc2c(c1)C1CN(C)CCC1N2C(=O)Nc1cccc(Cl)c1 (centres undefined)	nt	3.42*	nt	nt	nt
COc1ccc(-c2cc(=O)c3c(OC)c(OC)c(OC)cc3o2)cc1	nt	4.69*	nt	nt	nt
